Assays:
MDA-MB-231 [1] = test: Cytotoxicity against human MDA-MB-231 cells assessed as growth inhibition at 10^-5 M after 72 hrs by MTT assay relative to control; assay type: functional; conditions: MDA-MB-231, 72 h, read-out: GI
HeLa = test: Cytotoxicity against human HeLa cells assessed as growth inhibition at 10^-5 M after 72 hrs by MTT assay relative to control; assay type: functional; conditions: read-out: GI
[2] = Cytotoxicity against human HCT116 cells assessed as growth inhibition at 10^-5 M after 72 hrs by MTT assay relative to control; assay type: functional; conditions: HCT-116, 72 h, read-out: GI
A549 [3] = test: Cytotoxicity against human A549 cells assessed as growth inhibition at 10^-5 M after 72 hrs by MTT assay relative to control; assay type: functional; conditions: A549, 72 h, read-out: GI
MCF7 = test: Cytotoxicity against human MCF7 cells assessed as growth inhibition at 10^-5 M after 72 hrs by MTT assay relative to control; assay type: functional; conditions: MCF7, 72 h, read-out: GI
[4] = system: Lewis lung carcinoma cell line; test: Antitumor activity against mouse LLC cells allografted in C57BL/6 mouse assessed as tumor growth inhibition at 2.5 mg/kg, ip administered for 14 days measured on day 15 relative to control; assay type: functional; conditions: route intraperitoneal, read-out: TGI
How it was run: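 Female C57BL/6 mice (18–22 g) given 3 × 10^6 Lewis lung cancer cells subcutaneously in the right flank; dosing began 7 to 21 days after inoculation. Mice were randomized into groups of 10. Treatment was intraperitoneal daily for 14 days at 2.5, 5 or 10 mg/kg, with a saline control group. Tumors were excised and weighed when the mice were killed after 14 days.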

Mus musculus = test: Toxicity in C57BL/6 mouse allografted with mouse LLC cells assessed as decrease in body weight at 2.5 mg/kg, ip administered for 14 days measured during compound dosing; assay type: organism-based; design: dose 2.5 mg/kg, route intraperitoneal; conditions: in vivo, 336 h
How it was run: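 LLC-bearing female C57BL/6 mice (18–22 g; 3 × 10^6 cells s.c., right flank) were randomized into groups of 10 and dosed i.p. daily for 14 days, with a saline control. Body weight was recorded every day from the first treatment.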

A549 [5] = test: Cytotoxicity against human A549 cells assessed as growth inhibition after 72 hrs by MTT assay; assay type: functional, cell-based; conditions: A549, 72 h
How it was run: (§1)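 MTT viability assay. Cells were seeded at 5000 per well, incubated overnight, then exposed to compound at a range of concentrations for 72 h. MTT was added from a 5 mg/mL stock for 4 h, and absorbance was read at 570 nm. IC50 (50% viability inhibition) was calculated by the logit method. Each concentration was run at least three times.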

MDA-MB-231 [6] = test: Cytotoxicity against human MDA-MB-231 cells assessed as growth inhibition after 72 hrs by MTT assay; assay type: functional, cell-based; conditions: MDA-MB-231, 72 h; how it was run: as §1
[7] = Cytotoxicity against human HCT116 cells assessed as growth inhibition after 72 hrs by MTT assay; assay type: functional, cell-based; conditions: HCT-116, 72 h; how it was run: as §1

COc1cc2ccc(=O)oc2cc1OC(=O)/C=C/c1ccccc1
inhibition of growth at 10 µM (MDA-MB-231 [1]): 10.1%
inhibition of growth at 10 µM (HeLa): 19.4%
inhibition of growth at 10 µM [2]: 12.2%
inhibition of growth at 10 µM (A549 [3]): 19.4%
inhibition of growth at 10 µM (MCF7): 3.65%

COc1cccc2c1C(=O)c1c(O)c3c(c(O)c1C2=O)C[C@@](O)(C(=O)CO)C[C@@H]3O[C@H]1C[C@H](N)[C@H](O)[C@H](C)O1 [DOXORUBICIN]
inhibition in vivo at 2.5 mg/kg [4]: 52.5%
Activity (Mus musculus): Toxic
IC50 (A549 [5]): 1280 nM
inhibition of growth at 10 µM (MDA-MB-231 [1]): 89.3%
inhibition of growth at 10 µM (HeLa): 82%
inhibition of growth at 10 µM [2]: 79%
IC50 (MDA-MB-231 [6]): 1550 nM
IC50 [7]: 477 nM
inhibition of growth at 10 µM (A549 [3]): 92%
inhibition of growth at 10 µM (MCF7): 84.9%

COc1cc2ccc(=O)oc2cc1OC(=O)/C=C/c1ccc(F)cc1
inhibition of growth at 10 µM (MDA-MB-231 [1]): 19.3%
inhibition of growth at 10 µM (HeLa): 3.89%
inhibition of growth at 10 µM [2]: 18%
inhibition of growth at 10 µM (A549 [3]): 21.4%
inhibition of growth at 10 µM (MCF7): 1.77%

COc1cc2cc(NC(=O)/C=C/c3ccc(C#N)cc3)c(=O)oc2cc1O
inhibition of growth at 10 µM (MDA-MB-231 [1]): 13.1%
inhibition of growth at 10 µM (HeLa): 27.1%
inhibition of growth at 10 µM [2]: 14.1%
inhibition of growth at 10 µM (A549 [3]): 36.9%
inhibition of growth at 10 µM (MCF7): 27.3%
